Measurements as given in ChEMBL document CHEMBL1145160, “Neoclerodane diterpenes as a novel scaffold for mu opioid receptor ligands” (J Med Chem, 2005).
Active and inactive are the calls of the source. No cut-off for these calls is given here.

What was measured:
[1] = biological target: T1, Delta-type opioid receptor (Homo sapiens, UniProt P41143); test: Inhibition of [125I]- IOXY binding to human Opioid receptor delta1
[2] = biological target: T2, Kappa-type opioid receptor (Homo sapiens, UniProt P41145); test: Stimulatory effect on [35S]GTP gammaS binding to Opioid receptor kappa1 expressed in CHO cells compared to 500 nM U50,488; assay type: functional, cell-based
In short: (§1)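 Membranes from CHO cells stably transfected with DNA for the human μ, δ or κ opioid receptor; agonist-stimulated [35S]GTPγS binding measured; potency given as EC50 ± SD, efficacy as Emax.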

[3] = biological target: T2, Kappa-type opioid receptor; test: Stimulation of [35S]GTP-gamma-S, binding to Opioid receptor kappa1 expressed in CHO cells; assay type: functional, cell-based; in short: as §1
[4] = biological target: T3, Mu-type opioid receptor (Homo sapiens, UniProt P35372); test: Inhibition of [125I]- IOXY binding to human Opioid receptor mu1
[5] = biological target: Opioid receptors; mu & kappa (Homo sapiens) (UniProt P41145+P35372); test: Relative affinity for human opioid receptor mu1 and kappa1; assay type: protein assay
[6] = biological target: Opioid receptors; delta & kappa (Homo sapiens) (UniProt P41145+P41143); test: Relative affinity for human opioid receptor delta1 and kappa1; assay type: protein assay
[7] = biological target: T3, Mu-type opioid receptor; test: Stimulation of [35S]GTP-gamma-S, binding to Opioid receptor mu1 expressed in CHO cells; ND = Not determined; assay type: functional, cell-based; in short: as §1
[8] = biological target: T1, Delta-type opioid receptor; test: Stimulation of [35S]-GTP gammaS binding to Opioid receptor delta 1 expressed in CHO cells; ND = Not determined; assay type: functional, cell-based; in short: as §1
[9] = biological target: T3, Mu-type opioid receptor; test: Stimulatory effect on [35S]-GTP gammaS binding to Opioid receptor mu1 expressed in CHO cells compared to 10 uM DAMGO; assay type: cell-based; in short: as §1
[10] = biological target: T2, Kappa-type opioid receptor; test: Inhibition of [125I]- IOXY binding to human Opioid receptor kappa1
[11] = biological target: T3, Mu-type opioid receptor; test: Stimulation of [35S]GTP-gamma-S, binding to Opioid receptor mu1 expressed in CHO cells; assay type: functional, cell-based; in short: as §1
[12] = test system: Mus musculus; test: In vivo antinociceptive activity against opioid receptor in mouse p-phenylquinone writhing test; No inhibition (inactive at 1 uM); assay type: functional, organism-based
[13] = test system: Mus musculus; test: In vivo antinociceptive activity against opioid receptor in mouse hot plate […] assay; No inhibition (inactive at 30 uM); assay type: functional, organism-based
[14] = test system: Mus musculus; test: In vivo opioid receptor activity in mouse p-phenylquinone writhing assay; assay type: functional
[15] = test system: Mus musculus; test: In vivo opioid receptor activity in mouse tail flick assay; assay type: functional
[16] = test system: Mus musculus; test: In vivo opioid receptor activity in mouse hot plate assay
[17] = biological target: T3, Mu-type opioid receptor; test: Stimulatory effect on [35S]-GTP gammaS binding to Opioid receptor mu1 expressed in CHO cells compared to 10 uM DAMGO; ND = Not determined; assay type: cell-based; in short: as §1

T2 sequence (P41145 whole entry): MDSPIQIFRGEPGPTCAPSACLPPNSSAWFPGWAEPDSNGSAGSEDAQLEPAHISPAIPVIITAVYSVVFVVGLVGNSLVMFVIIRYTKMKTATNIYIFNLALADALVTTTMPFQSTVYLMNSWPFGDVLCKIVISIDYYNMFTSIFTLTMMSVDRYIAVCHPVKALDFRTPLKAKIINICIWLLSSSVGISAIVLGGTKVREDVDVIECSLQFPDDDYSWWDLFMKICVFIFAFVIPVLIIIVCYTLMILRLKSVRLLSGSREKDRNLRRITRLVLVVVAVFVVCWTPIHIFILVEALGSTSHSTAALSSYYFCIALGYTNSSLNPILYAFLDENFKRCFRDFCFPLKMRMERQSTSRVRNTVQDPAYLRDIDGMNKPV
T1 sequence (P41143 whole entry): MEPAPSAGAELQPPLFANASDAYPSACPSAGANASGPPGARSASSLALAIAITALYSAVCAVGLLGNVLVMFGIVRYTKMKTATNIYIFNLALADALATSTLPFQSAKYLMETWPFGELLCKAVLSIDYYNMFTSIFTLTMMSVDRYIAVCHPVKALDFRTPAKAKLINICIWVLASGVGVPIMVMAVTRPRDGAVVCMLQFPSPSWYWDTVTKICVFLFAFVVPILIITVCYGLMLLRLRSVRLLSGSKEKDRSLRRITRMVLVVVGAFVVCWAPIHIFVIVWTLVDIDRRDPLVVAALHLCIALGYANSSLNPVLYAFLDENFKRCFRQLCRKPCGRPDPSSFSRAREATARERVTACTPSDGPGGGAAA
Opioid receptors; delta & kappa (Homo sapiens), sequence (P41143 whole entry, looked up): as the sequence (P41143 whole entry) above
Opioid receptors; delta & kappa (Homo sapiens), sequence (P41145 whole entry, looked up): as the sequence (P41145 whole entry) above
T3 sequence (P35372 whole entry): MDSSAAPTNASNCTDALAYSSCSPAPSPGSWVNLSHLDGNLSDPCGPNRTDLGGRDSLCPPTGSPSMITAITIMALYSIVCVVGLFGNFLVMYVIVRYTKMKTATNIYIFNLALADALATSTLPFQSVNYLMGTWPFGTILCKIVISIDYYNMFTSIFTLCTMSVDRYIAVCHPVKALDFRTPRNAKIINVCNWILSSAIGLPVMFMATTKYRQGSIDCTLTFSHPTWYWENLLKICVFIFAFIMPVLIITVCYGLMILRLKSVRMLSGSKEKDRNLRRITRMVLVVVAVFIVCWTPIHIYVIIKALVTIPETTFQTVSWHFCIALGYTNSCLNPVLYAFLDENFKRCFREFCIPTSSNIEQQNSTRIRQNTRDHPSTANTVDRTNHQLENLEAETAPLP
Opioid receptors; mu & kappa (Homo sapiens), sequence (P35372 whole entry, looked up): as the sequence (P35372 whole entry) above
Opioid receptors; mu & kappa (Homo sapiens), sequence (P41145 whole entry, looked up): as the sequence (P41145 whole entry) above

Row | SMILES | Ki [1] [µM] | Emax [2] [%] | EC50 [3] [µM] | Ki [4] [µM] | Selectivity [5] | Selectivity [6] | also measured
1 | COC(=O)[C@@H]1C[C@H](OS(C)(=O)=O)C(=O)[C@H]2[C@@]1(C)CC[C@H]1C(=O)O[C@H](c3ccoc3)C[C@]21C | > 10 | 112 | 0.03 |  |  |  | 
2 | COC(=O)[C@@H]1C[C@H](OC(=N)C(Cl)(Cl)Cl)C(=O)[C@H]2[C@@]1(C)CC[C@H]1C(=O)O[C@H](c3ccoc3)C[C@]21C |  |  |  | > 10 | > 150 | 95 | 
3 | C=C(C)C(=O)O[C@H]1C[C@@H](C(=O)OC)[C@]2(C)CC[C@H]3C(=O)O[C@H](c4ccoc4)C[C@]3(C)[C@H]2C1=O | 8.88 |  |  | 0.26 | 7 | 210 | 
4 | COC(=O)[C@@H]1C[C@H](OC(=O)Nc2ccccc2)C(=O)[C@H]2[C@@]1(C)CC[C@H]1C(=O)O[C@H](c3ccoc3)C[C@]21C |  | 100 | 0.48 |  | 0.2 | 2 | EC50 [7]: 0.59 µM; EC50 [8]: 2.53 µM; Emax [9]: 92%
5 | COC(=O)[C@@H]1C[C@H](O)[C@H](O)[C@@H]2[C@@]3(C)C[C@@H](c4ccoc4)OC(=O)[C@H]3CC[C@]21C | > 10 |  |  | > 10 |  |  | Ki [10]: > 10 µM
6 | COC(=O)[C@@H]1C[C@H](OC(=O)c2ccccc2)C(=O)[C@H]2[C@@]1(C)CC[C@H]1C(=O)O[C@H](c3ccoc3)C[C@]21C [HERKINORIN] | 1.17 | 140 | 1.32 |  | 0.13 | 12 | Emax [9]: 130%; EC50 [11]: 0.5 µM
7 | COC(=O)[C@@H]1C[C@H](OC(C)=O)C(=O)[C@H]2[C@@]1(C)CC[C@H]1C(=O)O[C@H](c3ccoc3)C[C@]21C [SALVINORIN A] |  |  |  |  |  |  | inhibition [12]: inactive; inhibition [13]: inactive; ED50 [14]: 0.59 mg/kg; ED50 [15]: 1.98 mg/kg
8 | CCC(=O)O[C@H]1C[C@@H](C(=O)OC)[C@]2(C)CC[C@H]3C(=O)O[C@H](c4ccoc4)C[C@]3(C)[C@H]2C1=O | 6.69 | 110 | 0.14 | > 1 |  | 2730 | 
9 | C=CCNC(=O)O[C@H]1C[C@@H](C(=O)OC)[C@]2(C)CC[C@H]3C(=O)O[C@H](c4ccoc4)C[C@]3(C)[C@H]2C1=O | 6.46 |  |  | 0.64 | 5 | 55 | 
10 | CN1CC[C@]23c4c5ccc(O)c4O[C@H]2[C@@H](O)C=C[C@H]3[C@H]1C5 [MORPHINE] |  |  |  |  |  |  | ED50 [16]: 0.8 mg/kg
11 | COC(=O)C(=O)O[C@H]1C[C@@H](C(=O)OC)[C@]2(C)CC[C@H]3C(=O)O[C@H](c4ccoc4)C[C@]3(C)[C@H]2C1=O | > 10 |  |  | > 10 | > 30 | > 30 | 
12 | COC(=O)[C@@H]1C[C@H](O)[C@H](O)[C@H]2[C@@]1(C)CC[C@H]1C(=O)O[C@H](c3ccoc3)C[C@]21C | > 10 |  |  | 5.74 | 2 | > 3 | Ki [10]: 3.19 µM
13 | COC(=O)[C@@H]1C[C@H](O[Si](C)(C)C)C(=O)[C@H]2[C@@]1(C)CC[C@H]1C(=O)O[C@H](c3ccoc3)C[C@]21C | > 10 |  |  | > 10 | > 7 | > 7 | 
14 | COC(=O)[C@@H]1C[C@H](OC(C)=O)[C@H](OC(C)=O)[C@H]2[C@@]1(C)CC[C@H]1C(=O)O[C@H](c3ccoc3)C[C@]21C | > 10 |  |  | > 10 | > 15 | > 15 | 
15 | COC(=O)[C@@H]1C[C@H](OC(=O)c2cccnc2)C(=O)[C@H]2[C@@]1(C)CC[C@H]1C(=O)O[C@H](c3ccoc3)C[C@]21C | 4.82 | 76 | 5.74 |  | 0.04 | 3 | EC50 [7]: 2.1 µM; Emax [17]: 110%
16 | COC(=O)[C@@H]1C[C@H](OC(=O)C(C)C)C(=O)[C@H]2[C@@]1(C)CC[C@H]1C(=O)O[C@H](c3ccoc3)C[C@]21C | > 10 | 105 | 0.36 | 2.98 | 196 |  | 
